“And” between values parts separate entries of the source, which are not always exact repeats. Equal entries are not always repeated. “Also recorded” adds a separate entry of the source. K(Me2NCp) = not defined here; CbOH = not defined here
Columns and labels:
[1] = Absorption and fluorescence spectroscopy, quantum yield; type: physicochemical; conditions: for λabs max / λem max / Quantum yield: 20% DMSO in water; for λabs max / λem max: room temperature; for Quantum yield: relative to ICG in DMSO, QY=0.12
How it was run: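 Test compounds dissolved in spectral-grade DMSO, diluted in 20% DMSO/water, and read at room temperature. Fluorescence was excited at 700 nm with 5 nm slits, keeping absorbance below 0.1. Molar absorptivity was averaged from three-point measurements at the absorption maximum. Quantum yield was taken relative to ICG in 100% DMSO. Probe in assay buffer was split: one half diluted with water to 1 mL, the other cleaved by caspase-3, then diluted likewise.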

[2] = Fluorescence lifetime measurement; type: physicochemical; conditions: 20% DMSO/water, excitation 773 nm, detection 820 nm, room temperature
How it was run: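 TCSPC used a 773 nm pulsed LED source at 1 MHz, with detection at 90°. Counts were binned at 6.88 ps/channel until the peak reached 10,000, on a 50 ns scale. Instrument response came from Rayleigh scatter of 0.03% Ludox-40. Decays in 20% DMSO/water were fitted to two exponentials, discarding components contributing <3%.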

[3] = dissolved in 100% DMSO; reference value used for comparison; cited from earlier work
A549 cells = type: cell-based, human; conditions: 5 μM paclitaxel for 2 h; read out by fluorescence of 5
How it was run: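 A549 cells were grown in Ham's F12K with 10% FBS and penicillin/streptomycin at 37°C, 5% CO2, seeded at 1×10^5/well in chamber slides overnight. Cells were loaded with 10 μM probe using GeneJuice in Opti-MEM for 24 h at 37°C. Paclitaxel was given for 2 h at 37°C, then three PBS washes. NIR confocal imaging (785 nm laser) read mean cytoplasmic intensity (Ex/Em 785/805–830) in 12 cells; mean ± SD, t-test.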

caspase-3 = conditions: cited from earlier work; for Km: read-out: KM of standard substrate
[4] = target: T1, recombinant human caspase-3 (Homo sapiens, UniProt P42574); test: Caspase-3 enzyme kinetics of the NIR substrates; type: biochemical
T1 sequence (P42574 29-175 limits assumed): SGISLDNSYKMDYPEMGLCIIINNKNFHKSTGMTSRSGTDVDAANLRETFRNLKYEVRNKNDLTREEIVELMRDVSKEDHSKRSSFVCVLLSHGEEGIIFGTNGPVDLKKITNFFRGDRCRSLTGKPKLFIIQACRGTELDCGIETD
T1 sequence (P42574 176-277 limits assumed): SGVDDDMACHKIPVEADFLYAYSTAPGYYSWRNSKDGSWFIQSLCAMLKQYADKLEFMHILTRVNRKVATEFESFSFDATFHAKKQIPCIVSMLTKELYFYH
How it was run: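 Active sites were titrated with Ac-DEVD-pNA (2.5–50 μM, 25°C, absorbance […] nm). Substrate (0.5–100 μM; DMSO stock) hydrolysis was followed by NIR fluorescence (ex 785/em 805 nm) over time. Linear slope ÷ complete-hydrolysis fluorescence × [S] gave vo, fitted to Michaelis–Menten. kcat/KM was computed; ± SEM.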

Row | Compound | λabs max [1] | λem max [1] [nm] | Quantum yield [1] | kcat of standard substrate (caspase-3) [s⁻¹] | Km (caspase-3) [µM] | further results
1 | CC1(C)C(/C=C/C=C/C=C/C=C2/N(CCC(=O)O)c3ccc4ccccc4c3C2(C)C)=[N+](CCC(=O)[O-])c2ccc3ccccc3c21 [Compound 2, cypate, reference compound] | 783 nm | 808 | 0.031 | – | – | Lifetime [2]: 0.25 ns
2 | CC1(C)C(/C=C/C=C/C=C/C=C2\N(CCCCS(=O)(=O)O)c3ccc4ccccc4c3C2(C)C)=[N+](CCCCS(=O)(=O)[O-])c2ccc3ccccc3c21 [ICG, indocyanine green] | – | – | – | – | – | Fluorescence quantum yield of the standard [3]: 0.12
3 | CC(=O)O[C@H]1C(=O)[C@@]2(C)[C@H]([C@H](OC(=O)c3ccccc3)[C@]3(O)C[C@H](OC(=O)[C@H](O)[C@@H](NC(=O)c4ccccc4)c4ccccc4)C(C)=C1C3(C)C)[C@]1(OC(C)=O)CO[C@@H]1C[C@@H]2O [paclitaxel] | – | – | – | – | – | Activation of caspase-3 in A549 cells (A549 cells): sufficient to activate caspase-3
4 | Ac-DEVD-AMC | – | – | – | 0.75 | 9.7 | –
5 | Ac-DEVD-pNA | – | – | – | 2.4 | 11 | –
6 | AcGK(Me2NCp)-DEVD-APK(CbOH)-NH2 ({Ac-Gly-K(Me2NCp)}-DEVDAPK(CbOH)-NH2; reading uncertain; also: printed as AcGK(Me2NCp)-DEVD-APK(CbOH)-NH2) [Compound 5] | 759 nm and 790 nm | 763 | <0.001 | – | – | Ratio F760/F810 of emission after cleavage ([1]; 5 after enzymatic cleavage by caspase-3, diluted with water): 7.16; kcat (turnover number) ([4]; 5 (0.5 to 100 μM) with caspase 3 (290 pM), 10 mM PIPES pH 7.4, 2 mM EDTA, 0.1% CHAPS, 5 mM DTT, triplicate, λex=785 nm, λem=805 nm, ± standard error of the mean, SEM): 1.02 ± 0.06 s⁻¹; Cleavage (hydrolysis) by caspase-3, in words ([4]; assay buffer pH 7.4, recombinant human caspase-3): cleaved more readily than 4; also recorded: readily cleaved; kcat/KM (catalytic efficiency) ([4]; caspase-3, computed from kcat and KM): 68000 M⁻¹ s⁻¹; Km ([4]; read-out: KM (Michaelis-Menten constant), 5 (0.5 to 100 μM) with caspase 3 (290 pM), 10 mM PIPES pH 7.4, 2 mM EDTA, 0.1% CHAPS, 5 mM DTT, triplicate, λex=785 nm, λem=805 nm, ± standard error of the mean, SEM): 15 ± 3 µM
